# Assay results reported in ChEMBL document CHEMBL4308915, “Synthesis of novel pyrazoline derivatives and the evaluation of death mechanisms involved in their antileukemic activity” (Bioorg Med Chem, 2019).
# Calls of active or inactive are those of the source. No cut-off for these calls is given here.
# How the values were obtained:
# [1] = Hemolytic activity in human RBC at 15 times IC50 relative to control; format: ADME, cell-based, Erythrocyte; settings: red blood cells (erythrocytes), read-out: Activity
# How it was run: (§1)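 RBC from healthy non-smoking volunteers incubated with increasing concentrations of the selected pyrazolines. Saline served as the 0% lysis control and distilled water as the 100% lysis control. Percent hemolysis calculated relative to these controls.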
# [2] = test system: Jurkat; assay: Induction of apoptosis in human Jurkat cells assessed as increase in caspase-3 expression at 33.7 uM after 12 hrs by flow cytometric analysis relative to control; format: functional
# [3] = test system: Jurkat; assay: Induction of apoptosis in human Jurkat cells assessed as increase in loss of membrane integrity at 33.7 uM by acridine orange/ethidium bromide staining-based fluorescence microscopic analysis; format: functional, cell-based
# [4] = Hemolytic activity in human RBC at 12 times IC50 relative to control; format: ADME, cell-based, Erythrocyte; settings: red blood cells (erythrocytes), read-out: Activity; how it was run: as §1
# [5] = test system: K562; assay: Induction of apoptosis in human K562 cells assessed as increase in Bax expression at 55.7 uM after 12 hrs by flow cytometric analysis relative to control; format: functional
# [6] = Hemolytic activity in human RBC at 1 time IC50 relative to control; format: ADME, cell-based, Erythrocyte; settings: red blood cells (erythrocytes), read-out: Activity; how it was run: as §1
# [7] = test system: Daudi; assay: Cytotoxicity against human Daudi cells assessed as reduction in cell viability after 72 hrs by MTT assay; format: functional, cell-based
# [8] = test system: B16-F10; assay: Cytotoxicity against mouse B16F10 cells assessed as reduction in cell viability after 72 hrs by MTT assay; format: functional, cell-based; settings: B16-F10, 72 h
# [9] = test system: Jurkat; assay: Induction of apoptosis in human Jurkat cells assessed as increase in FasR expression at 33.7 uM after 12 hrs by flow cytometric analysis relative to control; format: functional
# [10] = test system: Jurkat; assay: Cell cycle arrest in human Jurkat cells assessed as increase in accumulation at S phase at 33.7 uM after 12 hrs by propidium iodide/RNAse staining based flow cytometric analysis; format: functional
# [11] = test system: Jurkat; assay: Induction of apoptosis in human Jurkat cells assessed as decrease in survivin level at 33.7 uM after 12 hrs by flow cytometric analysis relative to control; format: functional
# [12] = Hemolytic activity in human RBC at 3 times IC50 relative to control; format: ADME, cell-based, Erythrocyte; settings: red blood cells (erythrocytes), read-out: Activity; how it was run: as §1
# [13] = test system: Daudi; assay: Cytotoxicity against human Daudi cells assessed as reduction in cell viability after 24 hrs by MTT assay; format: functional, cell-based
# How it was run: (§2)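 MTT viability after 24 h exposure. Cells seeded at 5x10^4 per well and tested at 1-100 µM. Optical density of untreated cells set as 100% viable. IC50 derived by curve fitting. PBMC from healthy non-smoking volunteers, isolated by Ficoll-Hypaque.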
# [14] = test system: K562; assay: Induction of apoptosis in human K562 cells at 55.7 uM after 12 hrs by Annexin-V FITC staining-based flow cytometry relative to control; format: functional
# [15] = Hemolytic activity in human RBC at 2 times IC50 relative to control; format: ADME, cell-based, Erythrocyte; settings: red blood cells (erythrocytes), read-out: Activity; how it was run: as §1
# [16] = test system: Jurkat; assay: Induction of apoptosis in human Jurkat cells assessed as increase in membrane blebbing at 33.7 uM by acridine orange/ethidium bromide staining-based fluorescence microscopic analysis; format: functional, cell-based
# [17] = test system: Jurkat; assay: Induction of apoptosis in human Jurkat cells assessed as increase in AIF release at 33.7 uM after 12 hrs by flow cytometric analysis relative to control; format: functional
# [18] = test system: PBMC; assay: Cytotoxicity against human PBMC assessed as reduction in cell viability after 72 hrs by MTT assay; format: cell-based
# [19] = Selectivity index, ratio of IC50 for human PBMC to IC50 for human Daudi cells after 24 hrs
# How it was run: (§3)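 MTT viability after 24 h exposure to 1-100µM; untreated control OD taken as 100%. IC50 by curve fitting in each line and in PBMC from six healthy donors (Ficoll-Hypaque). SI = IC50 PBMC / IC50 tumor line; SI ≥5 high, 2–5 moderate, <2 low.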
# [20] = test system: K562; assay: Induction of apoptosis in human K562 cells assessed as decrease in survivin level at 55.7 uM after 12 hrs by flow cytometric analysis relative to control; format: functional
# [21] = test system: Jurkat; assay: Induction of DNA fragmentation in human Jurkat cells assessed as increase in ladder formation at 33.7 uM after 12 hrs by ethidium bromide staining based agarose gel electrophoresis method; format: functional, cell-based
# [22] = test system: Jurkat; assay: Cytotoxicity against human Jurkat cells assessed as reduction in cell viability after 48 hrs by MTT assay; format: functional, cell-based
# [23] = Selectivity index, ratio of IC50 for human PBMC to IC50 for human K562 cells after 24 hrs; format: toxicity; settings: PBMC versus K562 cells, read-out: Ratio IC50; how it was run: as §3
# [24] = test system: K562; assay: Induction of apoptosis in human K562 cells assessed as increase in FasR expression at 55.7 uM after 12 hrs by flow cytometric analysis relative to control; format: functional
# [25] = Selectivity index, ratio of IC50 for human PBMC to IC50 for mouse B16F10 cells after 24 hrs; format: toxicity; settings: PBMC versus B16F10 cells, read-out: Ratio IC50; how it was run: as §3
# [26] = test system: K562; assay: Cytotoxicity against human K562 cells assessed as reduction in cell viability after 48 hrs by MTT assay; format: functional, cell-based; settings: K562, 48 h
# [27] = test system: K562; assay: Induction of apoptosis in human K562 cells assessed as increase in chromatin condensation at 55.7 uM by acridine orange/ethidium bromide staining-based fluorescence microscopic analysis; format: functional, cell-based
# [28] = test system: K562; assay: Induction of apoptosis in human K562 cells assessed as reduction in cells with intact mitochondrial membrane potential at 55.7 uM after 12 hrs by flow cytometric analysis relative to control; format: functional; parameters: scale not given: the % may be the effect or the level left
# [29] = (§4) Cytotoxicity against acute leukemia patient-derived bone marrow cells assessed as reduction in cell viability after 24 hrs; format: functional, cell-based; settings: Homo sapiens
# How it was run: (§5)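 Mononuclear cells from acute leukemia patient samples (peripheral blood or bone marrow, taken before first treatment at diagnosis or relapse) isolated by Ficoll-Hypaque.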
# [30] = species: Homo sapiens; assay: as §4; format: functional, cell-based; how it was run: as §5
# [31] = test system: K562; assay: Induction of apoptosis in human K562 cells assessed as increase in loss of membrane integrity at 55.7 uM by acridine orange/ethidium bromide staining-based fluorescence microscopic analysis; format: functional, cell-based
# [32] = test system: B16-F10; assay: Cytotoxicity against mouse B16F10 cells assessed as reduction in cell viability after 48 hrs by MTT assay; format: functional, cell-based; settings: B16-F10, 48 h
# [33] = test system: K562; assay: Cell cycle arrest in human K562 cells assessed as increase in accumulation at G0/G1 phase at 55.7 uM after 12 hrs by propidium iodide/RNAse staining based flow cytometric analysis relative to control; format: functional
# [34] = test system: K562; assay: Cytotoxicity against human K562 cells assessed as reduction in cell viability after 72 hrs by MTT assay; format: functional, cell-based; settings: K562, 72 h
# [35] = test system: Daudi; assay: Cytotoxicity against human Daudi cells assessed as reduction in cell viability after 48 hrs by MTT assay; format: functional, cell-based
# [36] = test system: K562; assay: Induction of apoptosis in human K562 cells assessed as increase in membrane blebbing at 55.7 uM by acridine orange/ethidium bromide staining-based fluorescence microscopic analysis; format: functional, cell-based
# [37] = test system: Jurkat; assay: Cytotoxicity against human Jurkat cells assessed as reduction in cell viability after 24 hrs by MTT assay; format: functional, cell-based; how it was run: as §2
# [38] = Selectivity index, ratio of IC50 for human PBMC to IC50 for human Jurkat cells after 24 hrs; format: toxicity; settings: PBMC versus Jurkat cells, read-out: Ratio IC50; how it was run: as §3
# [39] = test system: Jurkat; assay: Induction of apoptosis in human Jurkat cells assessed as reduction in cells with intact mitochondrial membrane potential at 33.7 uM after 12 hrs by flow cytometric analysis relative to control; format: functional; parameters: scale not given: the % may be the effect or the level left
# [40] = test system: PBMC; assay: Cytotoxicity against human PBMC assessed as reduction in cell viability after 24 hrs by MTT assay; format: cell-based
# [41] = Hemolytic activity in human RBC at 9 times IC50 relative to control; format: ADME, cell-based, Erythrocyte; settings: red blood cells (erythrocytes), read-out: Activity; how it was run: as §1
# [42] = test system: Jurkat; assay: Induction of apoptosis in human Jurkat cells assessed as increase in Bax expression at 33.7 uM after 12 hrs by flow cytometric analysis relative to control; format: functional
# [43] = test system: Jurkat; assay: Induction of apoptosis in human Jurkat cells at 33.7 uM after 12 hrs by Annexin-V FITC staining-based flow cytometry relative to control; format: functional
# [44] = test system: PBMC; assay: Cytotoxicity against human PBMC assessed as reduction in cell viability after 48 hrs by MTT assay; format: cell-based
# [45] = test system: Jurkat; assay: Cytotoxicity against human Jurkat cells assessed as reduction in cell viability after 72 hrs by MTT assay; format: functional, cell-based
# [46] = test system: K562; assay: Antiproliferative activity against human K562 cells assessed as reduction in KI-67 expression at 55.7 uM after 12 hrs by flow cytometric analysis; format: functional, cell-based
# [47] = test system: K562; assay: Cytotoxicity against human K562 cells assessed as reduction in cell viability after 24 hrs by MTT assay; format: functional, cell-based; settings: K562, 24 h; how it was run: as §2
# [48] = test system: B16-F10; assay: Cytotoxicity against mouse B16F10 cells assessed as reduction in cell viability after 24 hrs by MTT assay; format: functional, cell-based; settings: B16-F10, 24 h; how it was run: as §2
# [49] = test system: Jurkat; assay: Induction of apoptosis in human Jurkat cells assessed as increase in chromatin condensation at 33.7 uM by acridine orange/ethidium bromide staining-based fluorescence microscopic analysis; format: functional, cell-based
# [50] = test system: K562; assay: Induction of apoptosis in human K562 cells assessed as increase in caspase-3 expression at 55.7 uM after 12 hrs by flow cytometric analysis; format: functional, cell-based
# [51] = test system: Jurkat; assay: Antiproliferative activity against human Jurkat cells assessed as reduction in KI-67 expression at 33.7 uM after 12 hrs by flow cytometric analysis; format: functional, cell-based
# [52] = test system: PBL; assay: Cytotoxicity against acute leukemia patient-derived PBL cells assessed as reduction in cell viability after 24 hrs; format: functional, cell-based; settings: Homo sapiens; how it was run: as §5
smiles,measurement,setting,value
COc1cc(C2=NN(C(C)=O)C(c3ccc4ccccc4c3)C2)cc(OC)c1OC (stereo not drawn),hemolysis at 15 times IC50,[1],6.4%
same,Activity,[2],6.6%
same,Activity,[3],Active
same,hemolysis at 12 times IC50,[4],3.2%
same,Activity,[5],16.8%
same,hemolysis at 1 times IC50,[6],1.9%
same,IC50,[7],5.1 µM
same,IC50,[8],23.3 µM
same,Activity,[9],30.3%
same,Activity,[10],inactive
same,Activity,[11],21.4%
same,hemolysis at 3 times IC50,[12],1.6%
same,IC50,[13],46.2 µM
same,Activity,[14],18.8%
same,hemolysis at 2 times IC50,[15],1.5%
same,Activity,[16],Active
same,Activity,[17],6%
same,IC50,[18],55.3 µM
same,Ratio IC50,[19],10.7
same,Activity,[20],22.2%
same,Activity,[21],Active
same,IC50,[22],27.7 µM
same,selectivity ratio at 24 h,[23],8.9
same,Activity,[24],34.3%
same,selectivity ratio at 24 h,[25],6.9
same,IC50,[26],21.9 µM
same,Activity,[27],Active
same,Activity,[28],26%
same,IC50,[29],16.2 to 44.6 µM
same,Activity,[30],Dose-dependent effect
same,Activity,[31],Active
same,IC50,[32],56.6 µM
same,Activity,[33],7.4%
same,IC50,[34],15.5 µM
same,IC50,[35],20.2 µM
same,Activity,[36],Active
same,IC50,[37],33.7 µM
same,selectivity ratio at 24 h,[38],14.7
same,Activity,[39],41%
same,IC50,[40],497 µM
same,hemolysis at 9 times IC50,[41],2.4%
same,Activity,[42],20.5%
same,Activity,[43],29.2%
same,IC50,[44],105 µM
same,IC50,[45],25.3 µM
same,Activity,[46],Active
same,IC50,[47],55.7 µM
same,IC50,[48],72.3 µM
same,Activity,[49],Active
same,Activity,[50],inactive
same,Activity,[51],Active
same,Activity,[52],Dose-dependent effect
same,IC50,[52],27.7 to 139 µM
